Yeast growth inh: yeast BB579 growth reduction in restrictive medium. S. cerevisiae BB579 growth, OD615, 48 h. inhibition, % at 10 µM. actives 0.51% (n = 140,000);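 active means inhibition above a set limit, 3 SD over the mean compound inhibition, cut at about 44% in these data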
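test system = yeast BB579 (DeaD) | buffer or medium = restrictive CSMM-D medium | doses = single compound dose of 10 µM, 0.25% DMSO final | times = 4 h preincubation and 48 h exposure at 30 °C | technique = culture absorbance at 615 nm | benchmarks = amphotericin B 10 µg/mL, positive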
Yeast life ext: extends the lifespan of yeast; S. cerevisiae growth with nicotinamide, OD615; deaD strain in restrictive glucose medium; inhibition of the nicotinamide effect, % at 10 µM; actives 0.68% (n = 130,000);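 active means inhibition above a set limit, placed 3 SD over the median of all compounds, cut at about 26% in these data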;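 further: 0% = nicotinamide-treated wells and 100% = cells grown without nicotinamide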
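Assay system: DeaD-strain S. cerevisiae. Medium: CSMM-D glucose medium, restrictive. Reagent: nicotinamide, 1.5 mM, co-present with compound. Compound: 10 µM single point, 0.25% DMSO. Schedule: culture preincubation 4 h, compound exposure 48 h, both 30 °C. Detection: absorbance at 615 nm.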
WT yeast gro inh: growth inhibition of WT yeast, mitochondrial fusion screen. mitochondrial fusion phenotypic screen, WT strain. inhibition, % at 10 µM. actives 2.1% (n = 190,000). AID 1362; in the data active means inhibition above about 58%; tested in S. cerevisiae
RAM network inh: inhibitors of the yeast RAM network; S. cerevisiae dse1pr::URA3 reporter, 5-FOA growth OD615, 2 d; analog-sensitive cbk1-as2 kinase mutant strain; inhibition, % at 50 µM; actives 1.8% (n = 190,000); AID 868;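 active means inhibition above a set limit, 3 SD over mean compound inhibition, cut at about 8.4% in these data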;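 further: 0% = DMSO-only wells with no growth and 100% = 10 µM 1-NA-PP1 full growth; inhibition rescues growth on 5-FOA so higher OD means more RAM inhibition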
The depositor's hits bear a star; · = no result shown. The list is not random: actives were taken first. Their share in the collection is about 4.3%.

SMILES	Yeast growth inh	Yeast life ext	WT yeast gro inh	RAM network inh
Cc1cc(C)cc(OCc2nnc(SCC(=O)OC(C)C)o2)c1	-26	2	-5	0
CC(C)(C)NC(=S)Nc1ccc(Br)cc1	-41	-17	20	1
S=c1[nH]nc(COc2ccccc2)n1/N=C/c1cccnc1	-20	-1	-1	1
Cc1ccc(C(=O)CC(=O)c2cccc(F)c2)c(O)c1	-34	-6	69*	8
COc1ccc2cc(C(=O)Nc3ccc(S(N)(=O)=O)cc3)sc(=O)c2c1OC	·	·	0	4
CCCCn1c2nc3ccccc3nc2c2c(=N)oc(C)nc21	·	·	10	·
O=S(=O)(Nc1ccc(Cl)cc1)c1ccc(N2CCOCC2)c(NC(=S)NC2CC2)c1	·	·	-3	5
CCc1nnc(NC(=O)CSc2nnc(COc3cccc(C)c3)o2)s1	-12	27*	-33	2
Cc1cnc(C(=O)NCC(c2ccccc2)c2ccccc2)cn1	·	·	-6	2
CC(C)(C)[C@H]1C=C(C(=O)N2CCN(Cc3ccccc3)CC2)O[C@@H](OCCCCO)C1	·	·	-28	3
O=C(COc1ccccc1)Nc1ccc(OC(F)(F)C(F)F)c(NC(=O)COc2ccccc2)c1	-42	-3	-7	9.8*
CCCN1CCN(c2ncnc3scc(C4COc5ccccc5O4)c23)CC1 (centres undefined)	·	·	58*	2
Cc1[nH]n(-c2c(Cl)cc(Cl)cc2Cl)c(=O)c1C=Nc1ccc(S(=O)(=O)N2CCOCC2)cc1	15	-3	-13	0
O=C(C1=C[C@@H](c2ccc(C(F)(F)F)cc2)C[C@@H](OCc2ccc(CO)cc2)O1)N1CCOCC1	·	·	8	9.0*
O=C(Nc1cc(C(F)(F)F)ccc1Cl)C(Sc1cccc[n+]1[O-])c1ccccc1 (centres undefined)	93*	-8	24	-1
S=C(NCCCc1ccccc1)Nc1ccc(Cl)cc1	31	-5	72*	1
CCSC(C)CC1CC(=O)CC(=O)C1 (centres undefined)	-18	18	5	1
Clc1ccc(Nc2ncnc3ccc(Br)cc23)cc1	-21	0	61*	2
C=CCOC(=O)C1=C[C@H](c2coc3ccccc3c2=O)C[C@H](OCc2ccc(CO)cc2)O1	·	·	-25	2
O=C(CSCC(=O)OCn1nnc2ccccc2c1=O)Nc1ccc(Cl)cc1	-47	-10	70*	1
Cc1cc(C)c2c(N=NN(C)C)[nH]nc2n1	73*	-8	8	0
Cc1ccccc1CN1C[C@@H]2C[C@@H](c3cnc(N4CCOCC4)s3)N3CCC[C@@]23C1=O	·	·	10	0
CCOc1ccc(NS(=O)(=O)c2ccc(NS(=O)(=O)c3ccc(SC)cc3)cc2)cc1	-70	7	14	8.9*
Cn1c(=O)[nH]c(=O)c2c1nc(SCCO)n2CC(O)COc1ccccc1 (centres undefined)	·	·	1	0
CCCCCCc1ccc(-c2ncc(N)cn2)cc1	97*	-31	7	1
SMILES	Yeast growth inh	Yeast life ext	WT yeast gro inh	RAM network inh
Cc1cnc([N+](=O)[O-])n1CCOC(=O)NC(=O)c1ccc(F)cc1	·	·	5	2
Cc1cccc(NC(=S)NC(C)CCc2ccccc2)c1 (centres undefined)	15	-4	74*	2
Cc1ccc(C)c(SCC(=O)NC(=O)NCc2ccccc2)c1	-59	1	-8	11*
COc1cccc(-c2cc(C(=O)Nc3cccc(O)c3)no2)c1	-6	-19	13	9.2*
CC(c1cccs1)N(Cc1ccco1)C(=S)Nc1ccc(F)c(Cl)c1 (centres undefined)	·	·	78*	4
CCOc1ccc(C(=O)C(CCC(CN(C)C)C(=O)c2ccc(OCC)cc2)CN(C)C)cc1 (centres undefined)	-14	1	64*	0
CC(=O)c1c(C)oc2c1C(=O)c1ccccc1C2=O	62*	-7	4	0
CCOC(=O)C1CCN(c2c(C(=O)c3ccccc3)cnc3ccc(CC)cc23)CC1	·	·	76*	3
C/C(CC1(O)C(=O)N(C)c2ccccc21)=N\O (centres undefined)	-8	-4	0	0
CC1(C)CC(=O)C=C(NC2=CC3OC(c4ccccc4)OCC3OC2=O)C1 (centres undefined)	-22	6	-18	4
O=C(Nc1ccc(Cl)c(S(=O)(=O)Nc2ccccc2Cl)c1)c1cccs1	-12	17	84*	4
Cc1sc2nc(CN(C(=O)c3cccs3)C3CCCC3)[nH]c(=O)c2c1C	-28	-1	7	2
CCCCCN1CSC(=S)N(Cc2ccccc2)C1	26	27*	15	0
CCNc1nc(NC(C)(C)C)nc(N2CCCCC2)n1	·	·	78*	0
O=C(C1=C[C@H](c2ccc3c(c2)OCO3)C[C@H](OCc2ccc(CO)cc2)O1)N1CCOCC1	·	·	7	10*
CC(C)(C)NC(=O)c1oc2ccccc2c1COc1ccccc1	-25	-7	51	7
Cc1cccc(Nc2ncnc3ccc(Br)cc23)c1	·	·	35	0
Cc1ccccc1NC(=S)NC1(C)CCS(=O)(=O)C1 (centres undefined)	-33	4	-7	1
COc1cccc(/C=C2\N=C(SC)SC2=O)c1OC	-40	-2	9	9.6*
CCCCC(CC)Cn1c2nc3ccccc3nc2c2c(=N)oc(C)nc21 (centres undefined)	-50	94*	-12	2
CCCCCCn1c(C)nc2c(c1=O)c1nc3ccccc3nc1n2/N=C/c1ccco1	-31	-10	13	3
Cc1ccc(NCc2nc3ccccc3n2CCOc2ccccc2)cc1	33	21	63*	-1
COc1ccc(NC(=O)CCC(=O)c2cccs2)cc1S(=O)(=O)Nc1ccccc1Cl	-31	4	-16	10.0*
CC(C)(C)c1cc(CN2CCN(CCO)CC2)cc(C(C)(C)C)c1O	-15	32*	-13	1
COc1ccc(NC(=O)c2oc3ccccc3c2NC(=O)COc2ccccc2OC)c(OC)c1	-47	-17	64*	5
SMILES	Yeast growth inh	Yeast life ext	WT yeast gro inh	RAM network inh
COc1ccc(OC)c(NC(=O)c2ccc(OC3CSC3)cc2)c1	·	·	29	1
CCOC(=O)CSc1nc2sc(C)c(C)c2c(=O)[nH]1	-16	-26	17	1
CC(C)(C)C(=O)Cn1c(=N)n(Cc2ccccc2)c2ccccc21	-22	32*	70*	1
Clc1ccc(N/N=C/c2cccnc2)cc1	66*	-7	59*	-2
CCOC(=O)c1c(N2C(=O)C3CC(C)=C(C)CC3C2=O)sc(C)c1C (centres undefined)	-6	7	-11	2
CCOC(=O)/C(=C\c1ccc(Cl)cc1)c1nc2sc(C)c(C)c2c(=O)[nH]1	-14	32*	50	3
Cc1nc2scc(-c3ccccc3)c2c(=O)n1N=C1C=CC(=O)C=C1	·	·	9	1
